From ChEMBL document CHEMBL5329191, “Optimization of the 2-arylquinazoline-4(3H)one scaffold for a selective and potent antitrypanosomal agent: modulation of the mechanism of action through chemical functionalization” (RSC Med Chem, 2023)
Values after ≈ are worked out from the molar mass of the structure shown. Active and inactive are the calls of the source. The rule behind the calls is not given here.

Tests used:
Leishmania infantum [1] = assay: Antileishmanial activity against Leishmania infantum promastigotes; type: functional, organism-based
Trypanosoma cruzi [2] = assay: Antitrypanosomal activity against of Trypanosoma cruzi epimastigotes; type: functional, organism-based
Trypanosoma cruzi [3] = assay: Antitrypanosomal activity against of Trypanosoma cruzi epimastigotes at 25 uM; type: functional
[4] = Solubility of the compound by UV-Vis spectroscopy; type: physicochemical
Method in brief: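 Solubility in μM was determined by UV-Vis spectroscopy.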

[5] = Cytotoxicity against mouse J774.1 cells; type: toxicity, cell-based
Method in brief: (§1)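 Cytotoxicity (CC50) was measured on murine J774.1A macrophages. Selectivity index is CC50 divided by parasite IC50 (promastigote, epimastigote or axenic amastigote). Values are the mean of three independent experiments.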

[6] = Selectivity index, ratio of CC50 for mouse J774.1 cells to IC50 for Leishmania infantum promastigotes; type: toxicity; conditions: read-out: Ratio CC50/IC50; method in brief: as §1
Leishmania infantum [7] = assay: Antileishmanial activity against Leishmania infantum axenic amastigotes; type: functional, organism-based
[8] = Selectivity index, ratio of CC50 for mouse J774.1 cells to IC50 for Leishmania infantum amastigotes; type: toxicity; conditions: read-out: Ratio CC50/IC50; method in brief: as §1
[9] = Selectivity index, ratio of CC50 for mouse J774.1 cells to IC50 for Trypanosoma cruzi epimastigotes; type: toxicity; conditions: read-out: Ratio CC50/IC50; method in brief: as §1
Trypanosoma cruzi [10] = assay: Antitrypanosomal activity against of Trypanosoma cruzi epimastigotes in presence of FA; type: functional, organism-based
Leishmania infantum [11] = assay: Antileishmanial activity against Leishmania infantum promastigotes assessed as increase in IC50 in presence of FA; type: functional
Trypanosoma cruzi [12] = assay: Antitrypanosomal activity against of Trypanosoma cruzi epimastigotes assessed as increase in IC50 in presence of FA; type: functional
Leishmania infantum [13] = assay: Antileishmanial activity against Leishmania infantum promastigotes assessed as decrease in IC50 in presence of copper(II); type: functional, organism-based
Method in brief: (§2)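 Parasite proliferation was run in the presence of copper(II), iron(III) or zinc(II) salts, each at 1 μM.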

Leishmania infantum [14] = assay: Antileishmanial activity against Leishmania infantum promastigotes assessed as decrease in IC50 in presence of iron(III); type: functional, organism-based; method in brief: as §2
Leishmania infantum [15] = assay: Antileishmanial activity against Leishmania infantum promastigotes assessed as decrease in IC50 in presence of zinc(II); type: functional, organism-based; method in brief: as §2
Trypanosoma cruzi [16] = assay: […] activity against Trypanosoma cruzi epimastigotes assessed as change in parasites in presence of copper(II); type: functional, organism-based; method in brief: as §2
Trypanosoma cruzi [17] = assay: […] activity against Trypanosoma cruzi epimastigotes assessed as change in parasites in presence of iron(III); type: functional, organism-based; method in brief: as §2
Trypanosoma cruzi [18] = assay: […] activity against Trypanosoma cruzi epimastigotes assessed as change in parasites in presence of zinc(II); type: functional, organism-based; method in brief: as §2
Leishmania infantum [19] = assay: Induction of ROS production in Leishmania infantum promastigotes in presence of Zn2+; type: functional, organism-based
Method in brief: (§3)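 Oxidative stress in parasite cultures was read fluorometrically with the 2,7-dichlorodihydrofluorescein diacetate (DCFH-DA) probe against a negative-control culture, and was also run with metal cations present.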

Leishmania infantum [20] = assay: Induction of ROS production in Leishmania infantum promastigotes in presence of Cu2+; type: functional, organism-based; method in brief: as §3
Leishmania infantum [21] = assay: Induction of ROS production in Leishmania infantum promastigotes in presence of Fe3+; type: functional, organism-based; method in brief: as §3
Trypanosoma cruzi [22] = assay: Induction of ROS production in Trypanosoma cruzi epimastigotes in presence of Zn2+; type: functional, organism-based; method in brief: as §3
Trypanosoma cruzi [23] = assay: Induction of ROS production in Trypanosoma cruzi epimastigotes in presence of Cu2+; type: functional, organism-based; method in brief: as §3
Trypanosoma cruzi [24] = assay: Induction of ROS production in Trypanosoma cruzi epimastigotes in presence of Fe3+; type: functional, organism-based; method in brief: as §3
[25] = Mutagenicity in Salmonella typhimurium TA98 assessed as number of revertant colonies at 100 uM by Ames test (reference value: 4); type: toxicity; conditions: salmonella enterica subsp. enterica […]
Method in brief: (§4)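 Ames reverse-mutation assay in Salmonella typhimurium TA 98. Revertant colonies were counted at five escalating dose levels alongside a zero-dose (spontaneous revertant) negative control and a 4-nitro-o-phenylenediamine positive control. A compound was called mutagenic when revertants exceeded twice the negative control at two consecutive dose levels.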

[26] = Mutagenicity in Salmonella typhimurium TA98 assessed as number of revertant colonies at 300 uM by Ames test (reference value: 4); type: toxicity; conditions: salmonella enterica subsp. enterica […]; method in brief: as §4
[27] = Mutagenicity in Salmonella typhimurium TA98 assessed as number of revertant colonies at 1000 uM by Ames test (reference value: 4); type: toxicity; conditions: salmonella enterica subsp. enterica […]; method in brief: as §4
[28] = Mutagenicity in Salmonella typhimurium TA98 assessed as number of revertant colonies at 3000 uM by Ames test (reference value: 4); type: toxicity; conditions: salmonella enterica subsp. enterica […]; method in brief: as §4
[29] = Mutagenicity in Salmonella typhimurium TA98 assessed as number of revertant colonies at 9000 uM by Ames test (reference value: 4); type: toxicity; conditions: salmonella enterica subsp. enterica […]; method in brief: as §4
Leishmania infantum [30] = assay: Antileishmanial activity against Leishmania infantum promastigotes in presence of FA; type: functional, organism-based
[31] = Mutagenicity in Salmonella typhimurium TA98 assessed as number of revertant colonies at 20 uM by Ames test (reference value: 4); type: toxicity; conditions: salmonella enterica subsp. enterica […]; method in brief: as §4

## NNc1nc(-c2cccc(Br)c2)nc2ccccc12
Leishmania infantum [1]
  IC50: 21.1 µM
Trypanosoma cruzi [2]
  IC50: > 25 µM
Trypanosoma cruzi [3]
  inhibition at 25 µM: 21.4%

## Cc1ccc(-c2nc(NN)c3ccccc3n2)cc1
Leishmania infantum [1]
  IC50: 1.2 µM
Trypanosoma cruzi [2]
  IC50: 18 µM

## O=[N+]([O-])c1ccc(/C=N/N=c2\[nH]c(-c3ccc(Cl)cc3)nc3ccccc23)o1
Leishmania infantum [1]
  IC50: > 25 µM
Trypanosoma cruzi [2]
  IC50: > 25 µM
[4]
  solubility: 3.21 µM (≈ 1.26 µg/mL)

## CCCCCCCCCCCCCCCCOP(=O)([O-])OCC[N+](C)(C)C [MILTEFOSINE]
Leishmania infantum [1]
  IC50: 10.1 µM
[5]
  CC50: 89.2 µM
[6]
  selectivity ratio: 8.9
Leishmania infantum [7]
  IC50: 8.69 µM
[8]
  selectivity ratio: 10.1

## O=[N+]([O-])c1ccc(/C=N/N=c2\[nH]c(-c3ccc(F)cc3)nc3ccccc23)o1
Leishmania infantum [1]
  IC50: 4.56 µM
Trypanosoma cruzi [2]
  IC50: 4.08 µM
[4]
  solubility: 5.11 µM (≈ 1.93 µg/mL)
[5]
  CC50: 69.1 µM
[6]
  selectivity ratio: 15.1
[9]
  selectivity ratio: 16.8
Leishmania infantum [7]
  IC50: 3.52 µM
[8]
  selectivity ratio: 19.6
Trypanosoma cruzi [10]
  IC50: 6.54 µM
Leishmania infantum [11]
  Activity: 31%
Trypanosoma cruzi [12]
  Activity: 38%
Leishmania infantum [13]
  Activity: Active
Leishmania infantum [14]
  Activity: Active
Leishmania infantum [15]
  Activity: Active
Trypanosoma cruzi [16]
  Activity: inactive
Trypanosoma cruzi [17]
  Activity: inactive
Trypanosoma cruzi [18]
  Activity: inactive
Leishmania infantum [19]
  Activity: Active
Leishmania infantum [20]
  Activity: Active
Leishmania infantum [21]
  Activity: Active
Trypanosoma cruzi [22]
  Activity: Active
Trypanosoma cruzi [23]
  Activity: Active
Trypanosoma cruzi [24]
  Activity: Active
[25]
  Activity: 2
[26]
  Activity: 2.5
[27]
  Activity: 3.5
[28]
  Activity: 3
[29]
  Activity: 3

## NNc1nc(-c2ccccc2)nc2ccccc12
Leishmania infantum [1]
  IC50: 12.7 µM
Trypanosoma cruzi [2]
  IC50: > 25 µM
Trypanosoma cruzi [3]
  inhibition at 25 µM: 42.7%

## Oc1nc(-c2ccc(F)cc2)nc2ccccc12
Leishmania infantum [1]
  IC50: 8.67 µM
Trypanosoma cruzi [2]
  IC50: 22.7 µM
Leishmania infantum [30]
  IC50: 9.78 µM
Trypanosoma cruzi [10]
  IC50: 33.2 µM
Leishmania infantum [11]
  Activity: 14%
Trypanosoma cruzi [12]
  Activity: 47%

## O=c1[nH]c(-c2cccc(Br)c2)nc2ccccc12
Leishmania infantum [1]
  IC50: > 25 µM
Trypanosoma cruzi [2]
  IC50: > 25 µM

## Nc1ccc([N+](=O)[O-])cc1N
[31]
  Activity: 365

## O=[N+]([O-])c1ccc(/C=N/N=c2\[nH]c(-c3ccc(Br)cc3)nc3ccccc23)o1
Leishmania infantum [1]
  IC50: > 25 µM
Trypanosoma cruzi [2]
  IC50: > 25 µM
[4]
  solubility: 2.67 µM (≈ 1.17 µg/mL)

## O=c1[nH]c(-c2cccc(Cl)c2)nc2ccccc12
Leishmania infantum [1]
  IC50: > 25 µM
Trypanosoma cruzi [2]
  IC50: > 25 µM

## NNc1nc(-c2cccc(Cl)c2)nc2ccccc12
Leishmania infantum [1]
  IC50: 4.55 µM
Trypanosoma cruzi [2]
  IC50: > 25 µM
Trypanosoma cruzi [3]
  inhibition at 25 µM: 38%
